Results taken from ChEMBL document CHEMBL3259517, “Synthesis and evaluation of phosphorus containing, specific CDK9/CycT1 inhibitors” (J Med Chem, 2014).
The source made the active and inactive calls. The rule behind the calls is not given here.

Experiments:
CDK9/cyclin T1 = CDK9/cyclin T1 (Homo sapiens, UniProt P50750); experiment: Inhibition of CDK9/CycT1 (unknown origin) using TAMRA-Rbtide and ATP as substrate after 1 hr; type: protein-complex assay
[1] = target: CDK9/cyclin T1 (Homo sapiens) (UniProt O60563+P50750); experiment: Competitive inhibition of CDK9/CycT1 (unknown origin) using ATP as substrate; type: protein-complex assay
Procedure, shortened: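 Kinase inhibition measured with inhibitor held constant at 260 nM across five ATP concentrations, printed as 1.33, 4, 12 (K_mATP), 36 and 108 […]. Ki taken from measured IC50 via the Cheng−Prusoff equation, with the IC50/Ki ratio compared across ATP levels.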

[2] = target: Cyclin-dependent kinase 2/cyclin E1 (Homo sapiens) (UniProt P24864+P24941); experiment: Inhibition of CDK2/CycE (unknown origin) using FAM labeled peptide as substrate at 10 uM by IMAP FAM FP assay; type: protein-complex assay
Procedure, shortened: (§1)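 Run by contract partners as an IMAP fluorescence polarization assay. […] Enzyme amount was set to give 50% substrate turnover. Compounds were added in DMSO, IMAP binding solution added after the kinase step, then FP read.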

[3] = target: Cyclin-dependent kinase 4/cyclin D1 (Homo sapiens) (UniProt P11802+P24385); experiment: Inhibition of CDK4/CycD1 (unknown origin) using FAM labeled peptide as substrate at 10 uM by IMAP FAM FP assay; type: protein-complex assay; procedure, shortened: as §1
[4] = system: Human immunodeficiency virus 1; experiment: Antiviral activity against HIV1 HTLV-3B infected in human MT4 cells assessed as inhibition of virus proliferation by measuring host cell viability at 1250 nM relative to control; type: functional
Procedure, shortened: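 HIV-1 HTLV-IIIB (3400 TCID50/mL per well; titre set by virus yield assay) infected MT4 cells, 2−3 × 10⁴/well in RPMI1640 with 10% FCS, penicillin and streptomycin, cultured as for the 7-day viability assay (37 °C, 5% CO2). Test compounds were at 1250 nM and AZT control at 25 nM. Read-out was MTT (4 h, DMSO, A540), given relative to infected untreated cells (100%).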

[5] = Cytotoxicity against human MT4 cells assessed as cell viability at 2500 nM after 7 days by MTT assay relative to control; type: cell-based; conditions: read-out: Activity
Procedure, shortened: (§2)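 MT4 cells (2−3 × 10⁴/well) in RPMI1640 with 10% FCS, penicillin and streptomycin, exposed to compound at 2500 or 1250 nM for 7 days at 37 °C, 5% CO2. MTT added for 4 h, supernatant removed, formazan dissolved in DMSO, absorbance read at 540 nm. Viability expressed relative to untreated cells (100%).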

[6] = Cytotoxicity against human MT4 cells assessed as cell viability at 1250 nM after 7 days by MTT assay relative to control; type: cell-based; conditions: read-out: Activity; procedure, shortened: as §2

Chain of CDK9/cyclin T1 (O60563 whole entry): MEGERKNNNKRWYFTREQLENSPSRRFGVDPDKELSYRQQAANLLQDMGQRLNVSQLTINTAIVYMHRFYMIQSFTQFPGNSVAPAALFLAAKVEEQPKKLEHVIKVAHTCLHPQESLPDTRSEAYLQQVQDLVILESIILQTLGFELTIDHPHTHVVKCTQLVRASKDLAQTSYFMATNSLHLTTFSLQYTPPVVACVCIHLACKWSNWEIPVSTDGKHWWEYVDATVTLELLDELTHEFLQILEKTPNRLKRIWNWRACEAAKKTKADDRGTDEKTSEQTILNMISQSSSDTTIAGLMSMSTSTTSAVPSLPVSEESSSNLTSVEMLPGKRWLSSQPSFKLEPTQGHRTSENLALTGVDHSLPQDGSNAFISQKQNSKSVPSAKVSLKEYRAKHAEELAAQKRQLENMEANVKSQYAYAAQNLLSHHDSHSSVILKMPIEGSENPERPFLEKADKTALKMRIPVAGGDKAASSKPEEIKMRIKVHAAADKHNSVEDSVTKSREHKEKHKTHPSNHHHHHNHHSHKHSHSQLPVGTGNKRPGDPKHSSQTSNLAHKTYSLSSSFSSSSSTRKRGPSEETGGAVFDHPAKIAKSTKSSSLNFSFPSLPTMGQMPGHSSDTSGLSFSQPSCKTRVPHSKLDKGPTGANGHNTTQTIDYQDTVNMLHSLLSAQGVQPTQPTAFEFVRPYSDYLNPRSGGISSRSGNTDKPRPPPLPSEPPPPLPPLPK
Chain of CDK9/cyclin T1 (P50750 whole entry): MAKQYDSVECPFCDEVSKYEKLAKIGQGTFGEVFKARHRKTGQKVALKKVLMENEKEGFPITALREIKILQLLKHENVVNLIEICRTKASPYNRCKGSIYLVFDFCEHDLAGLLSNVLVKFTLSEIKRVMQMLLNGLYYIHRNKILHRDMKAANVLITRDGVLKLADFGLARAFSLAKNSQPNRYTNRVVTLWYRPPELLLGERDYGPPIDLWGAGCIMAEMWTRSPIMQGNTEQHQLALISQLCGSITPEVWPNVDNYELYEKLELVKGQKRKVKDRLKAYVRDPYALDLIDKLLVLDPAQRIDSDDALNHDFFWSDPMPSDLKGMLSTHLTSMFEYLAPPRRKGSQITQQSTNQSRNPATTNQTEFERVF

| Compound | IC50 (CDK9/cyclin T1) | further results |
| --- | --- | --- |
| CCOP(=O)(CC)Cc1cc(Nc2cc(-c3cccc([N+](=O)[O-])c3)ncn2)ccc1C (stereo not drawn) | 7.02 µM | – |
| CCCP(=O)(O)Cc1cccc(Nc2cc(-c3ccccc3OC)ncn2)c1 | 0.261 µM | competitive inhibition (qualitative) [1]: Active |
| CCOP(=O)(CC)Cc1ccc(Nc2cc(-c3cccc([N+](=O)[O-])c3)ncn2)cc1 (stereo not drawn) | 7.77 µM | – |
| CCOP(=O)(Nc1cc(Nc2cc(-c3ccccc3OC)ncn2)ccc1C)c1ccccc1 (stereo not drawn) | 5.24 µM | inhibition [2]: 19%; inhibition [3]: 18% |
| CCOP(=O)(Oc1cccc(Nc2cc(-c3cccc([N+](=O)[O-])c3)ncn2)c1)c1ccccc1 (stereo not drawn) | > 10 µM | – |
| CCOP(=O)(c1ccccc1)c1ccc(Nc2cc(-c3cccc(N)c3)ncn2)cc1 (stereo not drawn) | 6.5 µM | – |
| CCOP(=O)(Cc1cc(Nc2cc(-c3ccccc3OC)ncn2)ccc1C)OCC | 5.22 µM | – |
| CCOP(=O)(OCC)c1ccc(Nc2cc(-c3ccccc3OC)ncn2)cc1 | 1.02 µM | inhibition [2]: 69%; inhibition [3]: 22% |
| CCCP(=O)(Cc1cccc(Nc2cc(-c3ccccc3OCc3ccccc3)ncn2)c1)OCC (stereo not drawn) | 0.143 µM | Host cell viability relative to infected untreated cells [4]: 148%; viability at 168 h, 2.5 µM [5]: 93%; viability at 168 h, 1.25 µM [6]: 86% |
| CCOP(=O)(OCC)c1cccc(Nc2cc(-c3ccccc3OC)ncn2)c1 | 1.04 µM | – |
| CCOP(=O)(CC)c1ccc(Nc2cc(-c3ccccc3OC)ncn2)cc1 (stereo not drawn) | 0.418 µM | – |
| CCCP(=O)(Cc1cccc(Nc2cc(-c3ccccc3Oc3ccccc3)ncn2)c1)OCC (stereo not drawn) | 0.601 µM | – |
| CCOP(=O)(CC)c1cccc(Nc2cc(-c3cccc(N)c3)ncn2)c1 (stereo not drawn) | 9.8 µM | – |
| CCOP(=O)(CC)Cc1cccc(Nc2cc(-c3cccc([N+](=O)[O-])c3)ncn2)c1 (stereo not drawn) | 6.43 µM | – |
| CCOP(=O)(CC)Cc1ccc(Nc2cc(-c3ccccc3OC)ncn2)cc1 (stereo not drawn) | 0.743 µM | – |
| CCP(=O)(O)Cc1cccc(Nc2cc(-c3ccccc3OCc3ccccc3)ncn2)c1 | 0.163 µM | Host cell viability relative to infected untreated cells [4]: 124%; viability at 168 h, 2.5 µM [5]: 104%; viability at 168 h, 1.25 µM [6]: 110% |
| COc1ccccc1-c1cc(Nc2ccc(P(=O)(O)O)cc2)ncn1 | 0.58 µM | – |

| Compound | IC50 (CDK9/cyclin T1) | further results |
| --- | --- | --- |
| CCOP(=O)(CC)Cc1ccc(Nc2cc(-c3cccc(N)c3)ncn2)cc1 (stereo not drawn) | 7.53 µM | – |
| CCOP(=O)(CC)Cc1cc(Nc2cc(-c3ccccc3OC)ncn2)ccc1C (stereo not drawn) | 0.366 µM | – |
| CCOP(=O)(Cc1cccc(Nc2cc(-c3ccccc3OC)ncn2)c1)OCC | 0.333 µM | viability at 168 h, 2.5 µM [5]: 100%; viability at 168 h, 1.25 µM [6]: 91% |
| CCOP(=O)(Cc1ccc(Nc2cc(-c3cccc(N)c3)ncn2)cc1)OCC | 3.11 µM | inhibition [2]: 14%; inhibition [3]: 30% |
| CN1CC[C@H](c2c(O)cc(O)c3c(=O)cc(-c4ccccc4Cl)oc23)[C@H](O)C1 | – | inhibition [2]: 99%; inhibition [3]: 84% |
| CCOP(=O)(Cc1cccc(Nc2cc(-c3cccc(N)c3)ncn2)c1)OCC | 0.332 µM | Host cell viability relative to infected untreated cells [4]: 96% |
| CCOP(=O)(Cc1ccc(Nc2cc(-c3ccccc3OC)ncn2)cc1)OCC | 0.49 µM | inhibition [2]: 77%; inhibition [3]: 51% |
| CCOP(=O)(c1ccccc1)c1ccc(Nc2cc(-c3ccccc3OC)ncn2)cc1 (stereo not drawn) | 0.523 µM | – |
| CCOP(=O)(CC)c1cccc(Nc2cc(-c3ccccc3OC)ncn2)c1 (stereo not drawn) | 0.842 µM | – |
| CCOP(=O)(Oc1cc(Nc2cc(-c3ccccc3OC)ncn2)ccc1C)c1ccccc1 (stereo not drawn) | 4.14 µM | inhibition [2]: 8%; inhibition [3]: 19% |
| COc1ccccc1-c1cc(Nc2cccc(P(=O)(O)O)c2)ncn1 | 0.429 µM | inhibition [2]: 56%; inhibition [3]: 40%; Host cell viability relative to infected untreated cells [4]: 130%; competitive inhibition (qualitative) [1]: Active; viability at 168 h, 2.5 µM [5]: 90%; viability at 168 h, 1.25 µM [6]: 90% |
| CCOP(=O)(Oc1cccc(Nc2cc(-c3ccccc3OC)ncn2)c1)c1ccccc1 (stereo not drawn) | 3.1 µM | – |
| CCOP(=O)(Cc1cccc(Nc2cc(-c3cccc([N+](=O)[O-])c3)ncn2)c1)OCC | 9.87 µM | – |
| CCOP(=O)(Oc1cccc(Nc2cc(-c3cccc(N)c3)ncn2)c1)c1ccccc1 (stereo not drawn) | 5.33 µM | – |
| CCOP(=O)(Oc1ccc(Nc2cc(-c3ccccc3OC)ncn2)cc1)c1ccccc1 (stereo not drawn) | 2.84 µM | – |
| CCOP(=O)(CC)Cc1cccc(Nc2cc(-c3ccccc3OCc3ccccc3)ncn2)c1 (stereo not drawn) | 0.212 µM | Host cell viability relative to infected untreated cells [4]: 135%; viability at 168 h, 2.5 µM [5]: 94%; viability at 168 h, 1.25 µM [6]: 98% |

Continued, in another order:

| IC50 (CDK9/cyclin T1) | Compound | further results |
| --- | --- | --- |
| > 10 µM | CCCP(=O)(OCC)c1ccc(Nc2cc(-c3cccc([N+](=O)[O-])c3)ncn2)cc1 (stereo not drawn) | – |
| 0.248 µM | CCCOc1ccccc1-c1cc(Nc2cccc(CP(=O)(CCC)OCC)c2)ncn1 (stereo not drawn) | competitive inhibition (qualitative) [1]: Active |
| > 10 µM | CCOP(=O)(OCC)c1ccc(Nc2cc(-c3cccc(N)c3)ncn2)cc1 | inhibition [2]: 18%; inhibition [3]: 35% |
| 3.32 µM | Nc1cccc(-c2cc(Nc3ccc(P(=O)(O)O)cc3)ncn2)c1 | inhibition [2]: 98%; inhibition [3]: 67% |
| 1.4 µM | CCOP(=O)(OCC)C(O)c1cccc(Nc2cc(-c3cccc(N)c3)ncn2)c1 (stereo not drawn) | – |
| 0.517 µM | CCOP(=O)(Cc1cccc(Nc2cc(-c3ccccc3OC)ncn2)c1)c1ccccc1 (stereo not drawn) | – |
| > 10 µM | CCOP(=O)(CC)c1ccc(Nc2cc(-c3cccc([N+](=O)[O-])c3)ncn2)cc1 (stereo not drawn) | – |
| 0.254 µM | CCCP(=O)(Cc1cccc(Nc2cc(-c3ccccc3OCC)ncn2)c1)OCC (stereo not drawn) | competitive inhibition (qualitative) [1]: Active |
| 1.02 µM | CCOP(=O)(Cc1cccc(Nc2cc(-c3cccc(N)c3)ncn2)c1)c1ccccc1 (stereo not drawn) | – |
| 1.15 µM | CCCP(=O)(OCC)c1ccc(Nc2cc(-c3ccccc3OC)ncn2)cc1 (stereo not drawn) | – |
| 0.51 µM | CCOP(=O)(OCC)C(O)c1ccc(Nc2cc(-c3ccccc3OC)ncn2)cc1 (stereo not drawn) | inhibition [2]: 94%; inhibition [3]: 68% |
| > 10 µM | CCOP(=O)(OCC)c1ccc(Nc2cc(-c3cccc([N+](=O)[O-])c3)ncn2)cc1 | – |
| 2.1 µM | O=[N+]([O-])c1cccc(-c2cc(Nc3ccc(CP(=O)(O)O)cc3)ncn2)c1 | – |
| 0.186 µM | CCCP(=O)(Cc1cccc(Nc2cc(-c3ccc(F)cc3OC)ncn2)c1)OCC (stereo not drawn) | – |
| 4.1 µM | O=[N+]([O-])c1cccc(-c2cc(Nc3cccc(P(=O)(O)O)c3)ncn2)c1 | – |
| > 10 µM | CCOP(=O)(OCC)C(O)c1cccc(Nc2cc(-c3cccc([N+](=O)[O-])c3)ncn2)c1 (stereo not drawn) | – |
| 1.13 µM | Nc1cccc(-c2cc(Nc3ccc(CP(=O)(O)O)cc3)ncn2)c1 | – |
| > 10 µM | CCOP(=O)(Cc1cccc(Nc2cc(-c3cccc([N+](=O)[O-])c3)ncn2)c1)c1ccccc1 (stereo not drawn) | – |
| > 10 µM | CCCP(=O)(Cc1cccc(Nc2cc(-c3ccccc3CC)ncn2)c1)OCC (stereo not drawn) | – |

| IC50 (CDK9/cyclin T1) | Compound | further results |
| --- | --- | --- |
| 6.94 µM | CCCP(=O)(Cc1cccc(Nc2cc(-c3cccc(OC)c3)ncn2)c1)OCC (stereo not drawn) | – |
| > 10 µM | CCCP(=O)(OCC)c1ccc(Nc2cc(-c3cccc(N)c3)ncn2)cc1 (stereo not drawn) | – |
| 5.53 µM | CCCP(=O)(Cc1ccc(Nc2cc(-c3cccc([N+](=O)[O-])c3)ncn2)cc1)OCC (stereo not drawn) | – |
| > 10 µM | CCOP(=O)(c1ccccc1)c1ccc(Nc2cc(-c3cccc([N+](=O)[O-])c3)ncn2)cc1 (stereo not drawn) | – |
| 2.39 µM | CCCP(=O)(Cc1cccc(Nc2cc(-c3cccc(OC)c3OC)ncn2)c1)OCC (stereo not drawn) | – |
| > 10 µM | CCOP(=O)(OCC)c1cccc(Nc2cc(-c3cccc([N+](=O)[O-])c3)ncn2)c1 | – |
| 5.41 µM | CCCP(=O)(Cc1cccc(Nc2cc(-c3ccc(OC)cc3)ncn2)c1)OCC (stereo not drawn) | – |
| > 10 µM | CCOP(=O)(CC)c1cccc(Nc2cc(-c3cccc([N+](=O)[O-])c3)ncn2)c1 (stereo not drawn) | – |
| > 10 µM | CCCP(=O)(Cc1cccc(Nc2cc(-c3cccc(OCc4ccccc4)c3)ncn2)c1)OCC (stereo not drawn) | – |
| 7.47 µM | CCCP(=O)(Cc1ccc(Nc2cc(-c3cccc(N)c3)ncn2)cc1)OCC (stereo not drawn) | – |
| 4.58 µM | CCOP(=O)(OCC)C(O)c1ccc(Nc2cc(-c3cccc([N+](=O)[O-])c3)ncn2)cc1 (stereo not drawn) | – |
| 8.06 µM | CCCP(=O)(Cc1cccc(Nc2cc(-c3cccc([N+](=O)[O-])c3)ncn2)c1)OCC (stereo not drawn) | – |
| > 10 µM | CCOP(=O)(CC)c1ccc(Nc2cc(-c3cccc(N)c3)ncn2)cc1 (stereo not drawn) | – |
| > 10 µM | CCOP(=O)(Cc1ccc(Nc2cc(-c3cccc([N+](=O)[O-])c3)ncn2)cc1)OCC | – |
| 0.346 µM | CCOP(=O)(CC)Cc1cc(Nc2cc(-c3cccc(N)c3)ncn2)ccc1C (stereo not drawn) | – |
| 0.682 µM | CCCP(=O)(Cc1cccc(Nc2cc(-c3cccc(N)c3)ncn2)c1)OCC (stereo not drawn) | – |
| 0.652 µM | CCCP(=O)(Cc1ccc(Nc2cc(-c3ccccc3OC)ncn2)cc1)OCC (stereo not drawn) | – |
| 0.21 µM | CCCP(=O)(Cc1cccc(Nc2cc(-c3ccccc3OC(C)C)ncn2)c1)OCC (stereo not drawn) | – |
